In general, half-life refers to how long it takes for the measured level to halve. Usually IC50 stands for the midpoint of a concentration-inhibition curve. A higher IC50 goes with a need for much substance.

A short description of data set [1]: Half-life in […] Phosphate buffer at pH 7.4(37 degrees C). The format is ADME. The method, boiled down:
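Acetal at 100 μM in 0.05 M phosphate buffer, pH 7.4, shaken at 37 °C without enzyme. Aliquots taken at intervals (typically 2–50 h) and parent drug measured by reverse-phase C-18 HPLC with UV detection at 220 nm. Half-life from linear least-squares regression of pseudo-first-order decay.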

Another data set concerns carboxylate esterase. As to the kind of experiment: Half-life in […] at pH 7.4(37 degrees C) in the presence of pig Liver Carboxylate Esterase. Type of data set: ADME, Sus scrofa. The settings on record: pig liver carboxylate esterase in phosphate buffer. The method, boiled down:
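Acetal at 100 μM in 0.05 M phosphate buffer, pH 7.4, at 37 °C with pig liver carboxylate esterase, 2 units per μmol substrate (1 unit hydrolyses 1.0 μmol ethyl butyrate/min at pH 8.0, 25 °C). Samples vortexed, centrifuged, supernatant analysed by C-18 HPLC, UV 220 nm. Half-life by least-squares regression, pseudo-first-order.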

For the next data set, the system named is L1210. Put plainly: Concentration required to reduce the viability of L1210 cells by 50% after 1-h incubation at 37 degrees C. Type of data set: functional, cell-based. The settings on record: Mus musculus, L1210, 1 h. The method, boiled down: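 Exposed to at least seven drug concentrations (0.1–300 μM) for 1 h at 37 °C, washed, regrown drug-free 72 h. MTT reduction read at 570 nm. IC50 from concentration–viability plot, average of duplicates.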

As for `CCNP(=O)(OCCC(OC(C)=O)OC(C)=O)N(CCCl)CCCl` (configuration not stated), the half-life in data set [1] was 40 h; with carboxylate esterase, 42 s. This molecule showed an IC50 in the data set with L1210 of 29 µM.

For the molecule `C=CC=O.O=S(=O)(O)CCS`, 168 µM corresponded to half-maximal inhibition in the data set on L1210 (IC50).

On to `CC(=O)OC(CCOP(=O)(N(C)C)N(CCCl)CCCl)OC(C)=O` (configuration not stated), for which the half-life is 36 h in data set [1] and 36 s in the data set with carboxylate esterase. The molecule also showed an IC50 with L1210 of over 245 µM.

In the case of `O=P1(N(CCCl)CCCl)NC(OO)CCO1` (configuration not stated) [PERFOSFAMIDE], 90 µM corresponded to half-maximal inhibition with L1210 (IC50).

The molecule `O=S(=O)(O)CCS` [MESNA] registered an IC50 in the data set with L1210 of over 200 µM.

On to `CCN(CC)P(=O)(OCCC(OC(C)=O)OC(C)=O)N(CCCl)CCCl` (configuration not stated), for which the values for the half-life (in data set [1]; with carboxylate esterase) were 37 h and 40 s, respectively. 78 µM corresponded to half-maximal inhibition in the data set with L1210 (IC50).

With `O=P1(N(CCCl)CCCl)NC(OO)CCO1.O=S(=O)(O)CCS` (configuration not stated), inhibition in the data set on L1210 was half-maximal at 90 µM (IC50).

For `CNP(=O)(OCCC(OC(C)=O)OC(C)=O)N(CCCl)CCCl` (configuration not stated), the half-life in data set [1] was 42 h; in the data set on carboxylate esterase, 42 s. This molecule also yielded an IC50 in the data set with L1210 of 38 µM.

In the case of `CC(=O)OC(CCOP(N)(=O)N(CCCl)CCCl)OC(C)=O.O=S(=O)(O)CCS` (configuration not stated), the IC50 in the data set on L1210 worked out at 0.9 µM.

`O=P1(N(CCCl)CCCl)NCCCO1` (configuration not stated) [CYCLOPHOSPHAMIDE ANHYDROUS] came in with an IC50 in the data set on L1210 of over 300 µM.

Consider `CC(=O)OC(CCOP(N)(=O)N(CCCl)CCCl)OC(C)=O` (configuration not stated), for which the half-life in data set [1] is 38 h; in the data set on carboxylate esterase, 36 s. This molecule also showed an IC50 with L1210 of 0.9 µM.

Molecule `C=CC=O` [ACROLEIN] displayed an IC50 in the data set on L1210 of 48 µM. In other words, the double-digit micromolar range.

For the origin of these results see ChEMBL document CHEMBL1125866, “Aldophosphamide acetal diacetate and structural analogues: synthesis and cytotoxicity studies” (J Med Chem, 1991).
